ChEMBL document CHEMBL1129036, “Bisindolylmaleimides linked to DNA minor groove binding lexitropsins: synthesis, inhibitory activity against topoisomerase I, and biological evaluation” (J Med Chem, 1996)
Values after ≈ are worked out from the molar mass of the structure shown.

What was measured:
[1] = target: T1, DNA topoisomerase 1 (Homo sapiens) (UniProt P11387); test: Topoisomerase I […] was evaluated by Fluorescence assay using Ethidium Bromide after heat denaturation of pBR322 DNA at concentration 100 uM; conditions: Escherichia coli
T1 sequence (whole entry): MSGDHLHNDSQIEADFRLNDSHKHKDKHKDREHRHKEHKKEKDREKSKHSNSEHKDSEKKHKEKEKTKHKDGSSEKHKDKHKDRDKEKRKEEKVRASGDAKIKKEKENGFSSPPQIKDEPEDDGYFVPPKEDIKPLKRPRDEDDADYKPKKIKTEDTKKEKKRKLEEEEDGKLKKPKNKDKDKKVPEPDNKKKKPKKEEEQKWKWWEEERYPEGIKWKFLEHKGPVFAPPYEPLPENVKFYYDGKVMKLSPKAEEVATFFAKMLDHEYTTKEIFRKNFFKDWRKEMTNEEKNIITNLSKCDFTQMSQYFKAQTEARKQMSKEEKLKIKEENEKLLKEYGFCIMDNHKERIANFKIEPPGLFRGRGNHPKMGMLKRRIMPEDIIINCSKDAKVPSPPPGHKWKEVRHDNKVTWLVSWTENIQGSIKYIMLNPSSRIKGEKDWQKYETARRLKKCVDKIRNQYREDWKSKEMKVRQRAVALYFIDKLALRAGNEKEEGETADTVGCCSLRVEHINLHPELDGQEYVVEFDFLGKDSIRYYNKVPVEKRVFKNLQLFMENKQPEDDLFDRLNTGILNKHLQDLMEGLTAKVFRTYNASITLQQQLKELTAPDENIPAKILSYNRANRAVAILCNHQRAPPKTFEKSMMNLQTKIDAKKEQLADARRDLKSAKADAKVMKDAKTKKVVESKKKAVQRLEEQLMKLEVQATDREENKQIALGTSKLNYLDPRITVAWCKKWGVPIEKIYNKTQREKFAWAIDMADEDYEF
How it was run: (§1)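 0.25 µg pBR322 DNA incubated with ligand alone, no enzyme, 30 min at 37 °C. Ethidium bromide buffer added (0.5 µg/mL EtBr, 20 mM K₃PO₄, 0.5 mM EDTA, pH 12). Fluorescence measured at ex 525/em 600 nm before and after heat denaturation of DNA; percent change vs control.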

[2] = target: T1, DNA topoisomerase 1 (Homo sapiens); test: Topoisomerase I […] was evaluated by Fluorescence assay using Ethidium Bromide after heat denaturation of pBR322 DNA at concentration 25 uM; conditions: Escherichia coli; at 25 µM
How it was run: (§2)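 0.25 µg pBR322 DNA incubated with ligand for 30 min at 37 °C without topoisomerase I (DNA and compound only). Ethidium bromide buffer then added (0.5 µg/mL ethidium bromide, 20 mM K₃PO₄, 0.5 mM EDTA, pH 12). Fluorescence read at excitation 525 nm and emission 600 nm, before and after heat denaturation of the DNA. Reported as percent change from control.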

[3] = target: T1, DNA topoisomerase 1 (Homo sapiens); test: Topoisomerase I DNA relaxation activity was evaluated by Agarose Gel Electrophoresis test at concentration 50 uM; conditions: Escherichia coli
How it was run: (§3)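 Relaxation of 0.25 µg supercoiled pBR322 DNA by 0.5 unit topoisomerase I, 30 min at 37 °C with ligand (25–250 µM), final volume 10 µL. SDS-containing loading buffer added, further 30 min at 37 °C. Agarose gel run overnight, stained with ethidium bromide (0.5 µg/mL), photographed. Percent supercoiled DNA remaining by laser densitometry, scored in bands (<10% to 75–100%).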

[4] = target: T1, DNA topoisomerase 1 (Homo sapiens); test: Topoisomerase I DNA relaxation activity was evaluated by Fluorescence assay using Ethidium Bromide before heat denaturation of pBR322 DNA at concentration 100 uM; conditions: Escherichia coli
How it was run: (§4)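 0.25 µg pBR322 DNA with ligand plus topoisomerase I (0.5 unit), 30 min at 37 °C. Then ethidium bromide buffer added (0.5 µg/mL EtBr, 20 mM K₃PO₄, 0.5 mM EDTA, pH 12). Fluorescence read at ex 525/em 600 nm before and after heat denaturation of DNA; percent change vs control.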

[5] = target: T1, DNA topoisomerase 1 (Homo sapiens); test: Topoisomerase I DNA relaxation activity was evaluated by Fluorescence assay using Ethidium Bromide before heat denaturation of pBR322 DNA at concentration 250 uM; conditions: Escherichia coli; how it was run: as §4
[6] = target: T1, DNA topoisomerase 1 (Homo sapiens); test: Topoisomerase I DNA relaxation activity was evaluated by Agarose Gel Electrophoresis test at concentration 25 uM; conditions: Escherichia coli; at 25 µM
How it was run: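 0.25 µg supercoiled pBR322 DNA and 0.5 unit topoisomerase I incubated with ligand for 30 min at 37 °C (10 µL final). Equal volume loading buffer with SDS added, a further 30 min at 37 °C, agarose gel run overnight, ethidium bromide stained. Supercoiled DNA remaining quantified by laser densitometry of the photographed gel. Scored as % inhibition bands (<10% to 75-100%).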

[7] = target: T1, DNA topoisomerase 1 (Homo sapiens); test: Topoisomerase I DNA relaxation activity was evaluated by Agarose Gel Electrophoresis test at concentration 250 uM; conditions: Escherichia coli; how it was run: as §3
[8] = target: T1, DNA topoisomerase 1 (Homo sapiens); test: Topoisomerase I […] was evaluated by Fluorescence assay using Ethidium Bromide before heat denaturation of pBR322 DNA at concentration 100 uM; conditions: Escherichia coli; how it was run: as §1
[9] = In vitro cytotoxicity against KB cancer cell line (ATCC CCL 17).; format: cell-based; conditions: human, KB cancer cells (ATCC CCL 17); read-out: TD50 (the source's name)
How it was run: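 KB cells grown in Eagle's MEM with 10% calf serum, 37 °C, humidified 5% CO₂. Seeded at 3 × 10³ cells/mL, cultured 24 h, then compound added in triplicate at several concentrations for 3 days. TD50 is the concentration giving 50% reduction in cell count; average of ≥3 determinations.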

[10] = target: T1, DNA topoisomerase 1 (Homo sapiens); test: Topoisomerase I […] was evaluated by Fluorescence assay using Ethidium Bromide after heat denaturation of pBR322 DNA at concentration 50 uM; conditions: Escherichia coli; how it was run: as §1
[11] = target: T1, DNA topoisomerase 1 (Homo sapiens); test: Topoisomerase I DNA relaxation activity was evaluated by Fluorescence assay using Ethidium Bromide after heat denaturation of pBR322 DNA at concentration 50 uM; conditions: Escherichia coli; how it was run: as §4
[12] = target: T1, DNA topoisomerase 1 (Homo sapiens); test: Topoisomerase I […] was evaluated by Fluorescence assay using Ethidium Bromide before heat denaturation of pBR322 DNA at concentration 50 uM; conditions: Escherichia coli; how it was run: as §1
[13] = target: T1, DNA topoisomerase 1 (Homo sapiens); test: Topoisomerase I […] was evaluated by Fluorescence assay using Ethidium Bromide before heat denaturation of pBR322 DNA at concentration 250 uM; conditions: Escherichia coli; how it was run: as §1
[14] = target: T1, DNA topoisomerase 1 (Homo sapiens); test: Topoisomerase I DNA relaxation activity was evaluated by Fluorescence assay using Ethidium Bromide before heat denaturation of pBR322 DNA at concentration 50 uM; conditions: Escherichia coli; how it was run: as §4
[15] = target: T1, DNA topoisomerase 1 (Homo sapiens); test: Topoisomerase I DNA relaxation activity was evaluated by Agarose Gel Electrophoresis test at concentration 100 uM; conditions: Escherichia coli; how it was run: as §3
[16] = target: T1, DNA topoisomerase 1 (Homo sapiens); test: Topoisomerase I DNA relaxation activity was evaluated by Fluorescence assay using Ethidium Bromide after heat denaturation of pBR322 DNA at concentration 25 uM; conditions: Escherichia coli; at 25 µM
How it was run: as §2, with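 “ligand and topoisomerase I (0.5 unit)” for “ligand”, “°C.” for “°C without topoisomerase I (DNA and compound only).”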

[17] = target: T1, DNA topoisomerase 1 (Homo sapiens); test: Topoisomerase I […] was evaluated by Fluorescence assay using Ethidium Bromide before heat denaturation of pBR322 DNA at concentration 25 uM; conditions: Escherichia coli; at 25 µM; how it was run: as §2
[18] = target: T1, DNA topoisomerase 1 (Homo sapiens); test: Topoisomerase I DNA relaxation activity was evaluated by Fluorescence assay using Ethidium Bromide after heat denaturation of pBR322 DNA at concentration 250 uM; conditions: Escherichia coli; how it was run: as §4
[19] = target: T1, DNA topoisomerase 1 (Homo sapiens); test: Topoisomerase I […] was evaluated by Fluorescence assay using Ethidium Bromide after heat denaturation of pBR322 DNA at concentration 250 uM; conditions: Escherichia coli; how it was run: as §1
[20] = target: T1, DNA topoisomerase 1 (Homo sapiens); test: Topoisomerase I DNA relaxation activity was evaluated by Fluorescence assay using Ethidium Bromide before heat denaturation of pBR322 DNA at concentration 25 uM; conditions: Escherichia coli; at 25 µM
How it was run: as §2, with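 “ligand and topoisomerase I (0.5 unit)” for “ligand”, “°C.” for “°C without topoisomerase I (DNA and compound only).”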

[21] = target: T1, DNA topoisomerase 1 (Homo sapiens); test: Topoisomerase I DNA relaxation activity was evaluated by Fluorescence assay using Ethidium Bromide after heat denaturation of pBR322 DNA at concentration 100 uM; conditions: Escherichia coli; how it was run: as §4
[22] = target: T1, DNA topoisomerase 1 (Homo sapiens); conditions: Escherichia coli; at 25 µM
[23] = target: T1, DNA topoisomerase 1 (Homo sapiens); conditions: Escherichia coli; at 25 µM; remark: listed apart in the source

Compound | Change [1] [%] | Change [2] [%] | inhibition [3] [%] | Change [4] [%] | Change [5] [%] | inhibition [6] [%] | inhibition [7] [%] | Change [8] [%] | CC50 [9] [µg/mL] | Change [10] [%] | Change [11] [%] | Change [12] [%] | Change [13] [%] | Change [14] [%] | inhibition [15] [%] | Change [16] [%] | Change [17] [%] | Change [18] [%] | Change [19] [%] | Change [21] [%] | further results
COC(=O)c1cc(NC(=O)c2cc(NC(=O)c3cc(NC(=O)Cn4cc(C5=C(c6c[nH]c7ccccc67)C(=O)NC5=O)c5ccccc54)cn3C)cn2C)cn1C | 17 | 14 | 0 | 15 | 36 | 0 | 0 | 33 | 77.3 (≈ 101 µM) | 17 | 9 | 25 | 52 | 9 | 0 | 6 | 11 | 3 | 20 | 0 | Change [20]: 1%
COC(=O)c1cc(NC(=O)Cn2cc(C3=C(c4c[nH]c5ccccc45)C(=O)NC3=O)c3ccccc32)cn1C | 14 | 15 | 0 | 3 | 1 | 0 | 0 | 6 | 53.2 (≈ 102 µM) | 12 | 18 | 3 | 2 | 1 | 0 |  | 2 | 9 | 17 | 12 | Change [22]: 1%; Change [23]: 18%
CN(C)CCCNC(=O)c1cc(NC(=O)c2cc(NC(=O)c3cc(NC(=O)Cn4cc(C5=C(c6c[nH]c7ccccc67)C(=O)NC5=O)c5ccccc54)cn3C)cn2C)cn1C | 13 | 6 | 50 | 20 | 14 | 25 | 100 | 24 | > 100 | 15 | 7 | 26 | 28 | 15 | 75 | 3 | 28 | 13 | 4 | 15 | Change [20]: 11%
CN(C)CCCNC(=O)c1cc(NC(=O)Cn2cc(C3=C(c4c[nH]c5ccccc45)C(=O)NC3=O)c3ccccc32)cn1C | 3 | 12 | 0 | 6 | 10 | 0 | 25 | 6 | 84 (≈ 142 µM) | 7 | 0 | 1 | 18 | 5 | < 10 |  | 1 | 3 | 2 | 0 | Change [22]: 3%; Change [23]: 6%
CN(C)CCCNC(=O)c1cc(NC(=O)c2cc(NC(=O)Cn3cc(C4=C(c5c[nH]c6ccccc56)C(=O)NC4=O)c4ccccc43)cn2C)cn1C | 12 | 5 | 25 | 18 | 14 | < 10 | 75 | 21 | 92.3 (≈ 129 µM) | 3 | 4 | 14 | 32 | 10 | 50 | 3 | 2 | 9 | 14 | 15 | Change [20]: 7%
COC(=O)c1cc(NC(=O)c2cc(NC(=O)Cn3cc(C4=C(c5c[nH]c6ccccc56)C(=O)NC4=O)c4ccccc43)cn2C)cn1C | 15 | 4 | 0 | 1 | 24 | 0 | 0 | 2 | 58 (≈ 90.1 µM) | 15 | 7 | 3 | 33 | 2 | 0 | 13 | 5 | 3 | 10 | 12 | Change [20]: 3%
CC[C@@]1(O)C(=O)OCc2c1cc1n(c2=O)Cc2cc3ccccc3nc2-1 [CAMPTOTHECIN] |  |  |  | 3 |  |  |  |  | 0.01 (≈ 0.0287 µM) |  | 7 |  |  | 12 |  |  |  |  |  | 3 | Change [22]: 6%; Change [23]: 7%
